From ChEMBL document CHEMBL3120102, “Structure-based design, synthesis and biological evaluation of novel anthra[1,2-d]imidazole-6,11-dione homologues as potential antitumor agents” (2013) come the findings set out here.

The target of experiment [1] is Telomerase reverse transcriptase (Homo sapiens) (UniProt O14746). Nature of the experiment: Inhibition of human tert transcriptional activity assessed as SEAP activity at 1 uM after 24 hrs by SEAP reporter assay. The arrangement: scale not given: the % may be the effect or the level left. The essentials:
(§1)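 Reporter assay for hTERT transcriptional activity using secreted alkaline phosphatase. About 2 × 10³ cells per well were grown for 24 h at 37 °C, then given fresh medium. Buffer was added to the medium: 2 M diethanolamine, 1 mM MgCl2 and 20 mM L-homoarginine. p-Nitrophenyl phosphate was added to 12 mM final. The rate of absorbance increase was read at 405 nm.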
(In a reporter assay the amount or activity of a reporter protein is the signal.)

The target is the same in experiment [2]. In words: Inhibition of human tert transcriptional activity assessed as SEAP activity at 100 uM after 24 hrs by SEAP reporter assay. Also on record: scale not given: the % may be the effect or the level left. A digest of the protocol:
as §1

Experiment [3] is described as follows: Cytotoxicity against human H1299 cells assessed as cell viability at 1 uM after 48 hrs by MTT assay. The conditions noted are these: NCI-H1299, 48 h, read-out: Activity. In kind it is functional. A digest of the protocol: (§2)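 About 2×10³ H1299 cells per well were grown for 24 h at 37 °C in 5% CO2. Compound was dissolved in DMSO immediately before use, diluted in complete medium and left on cells for 48 h. MTT was then added for 4 h at 37 °C, followed by SDS/DMF lysis buffer for 16 h at 37 °C. Absorbance was read at 550 nm.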
On the technique in general: Tetrazolium dyes change colour on reduction, which living cells bring about.

Experiment [4] is described as follows: Cytotoxicity against human H1299 cells assessed as cell viability at 100 uM after 48 hrs by MTT assay. Format: functional. To be noted: NCI-H1299, 48 h, read-out: Activity. The essentials:
as §2

Experiment [5] deals with Telomerase reverse transcriptase (Homo sapiens) (UniProt O14746). In words: Inhibition of human tert transcriptional activity assessed as SEAP activity at 10 uM after 24 hrs by SEAP reporter assay. The arrangement: scale not given: the % may be the effect or the level left. A digest of the protocol:
as §1

Experiment [6] can be described thus: Cytotoxicity against human H1299 cells assessed as cell viability at 10 uM after 48 hrs by MTT assay. Format: functional. To be noted: NCI-H1299, 48 h, read-out: Activity. The essentials: as §2

Telomerase reverse transcriptase (Homo sapiens), sequence (O14746 whole entry): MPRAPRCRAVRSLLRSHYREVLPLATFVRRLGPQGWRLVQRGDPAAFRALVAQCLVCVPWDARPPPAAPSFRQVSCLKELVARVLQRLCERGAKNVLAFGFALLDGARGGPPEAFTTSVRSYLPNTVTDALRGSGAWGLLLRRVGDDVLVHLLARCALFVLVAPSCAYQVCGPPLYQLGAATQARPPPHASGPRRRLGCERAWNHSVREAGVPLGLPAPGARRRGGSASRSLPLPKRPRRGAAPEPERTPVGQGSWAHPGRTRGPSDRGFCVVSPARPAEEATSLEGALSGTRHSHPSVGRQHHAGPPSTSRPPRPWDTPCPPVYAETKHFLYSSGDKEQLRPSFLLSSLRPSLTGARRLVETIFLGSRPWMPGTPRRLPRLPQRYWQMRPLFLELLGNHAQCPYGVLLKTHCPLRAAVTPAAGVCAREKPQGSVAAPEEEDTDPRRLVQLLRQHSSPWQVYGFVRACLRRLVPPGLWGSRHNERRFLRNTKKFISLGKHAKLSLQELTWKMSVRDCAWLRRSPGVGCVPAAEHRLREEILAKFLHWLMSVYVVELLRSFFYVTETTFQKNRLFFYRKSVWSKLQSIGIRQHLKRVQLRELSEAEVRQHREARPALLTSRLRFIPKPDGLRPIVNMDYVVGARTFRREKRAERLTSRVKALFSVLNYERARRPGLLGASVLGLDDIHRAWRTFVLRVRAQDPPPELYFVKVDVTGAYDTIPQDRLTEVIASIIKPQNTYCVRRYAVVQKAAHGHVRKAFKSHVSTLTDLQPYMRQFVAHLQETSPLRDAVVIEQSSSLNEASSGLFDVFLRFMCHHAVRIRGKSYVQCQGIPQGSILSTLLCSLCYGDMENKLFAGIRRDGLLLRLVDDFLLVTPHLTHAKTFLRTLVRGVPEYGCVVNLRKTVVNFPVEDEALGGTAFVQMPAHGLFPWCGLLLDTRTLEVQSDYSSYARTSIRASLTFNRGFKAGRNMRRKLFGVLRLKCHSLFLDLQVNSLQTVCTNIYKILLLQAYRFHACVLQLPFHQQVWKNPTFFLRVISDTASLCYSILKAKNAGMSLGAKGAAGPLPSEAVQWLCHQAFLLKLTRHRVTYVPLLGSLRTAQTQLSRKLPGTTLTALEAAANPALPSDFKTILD

On to `O=C1c2ccccc2C(=O)c2c1ccc1nc(SCCC(=O)N3CCOCC3)[nH]c21`, for which the Activity was determined as 105% in experiment [1], 45% in experiment [2] and 97% in experiment [5]. Besides, the viability at 1 µM in experiment [3] turned out to be 99%. Further, the viability at 100 µM in experiment [4] is 50%. Moreover, the viability at 10 µM in experiment [6] turned out to be 102%.

In the case of `O=C1c2ccccc2C(=O)c2c1ccc1nc(SCCCCCl)[nH]c21`, the Activity stood at 100% in experiment [1], 54% in experiment [2] and 96% in experiment [5]. The viability at 1 µM in experiment [3] was determined as 91%. Besides, in experiment [4], the viability at 100 µM was 83%. Further, the viability at 10 µM in experiment [6] came out at 97%.

On to `O=C1c2ccccc2C(=O)c2c1ccc1nc(SCC(=O)N3CCOCC3)[nH]c21`, for which the Activity in experiment [1] came out at 103%; in experiment [2], 40%; in experiment [5] it was 87%. In addition, in experiment [3], the viability at 1 µM worked out at 91%. For the same compound, the viability at 100 µM in experiment [4] stood at 70%. Also, the viability at 10 µM in experiment [6] amounted to 88%.
